In ChEMBL document CHEMBL1126042, “Reversible inhibitors of the gastric (H+/K+)-ATPase. 2. 1-Arylpyrrolo[3,2-c]quinolines: effect of the 4-substituent” (J Med Chem, 1992):

Tests used:
[1] = molecular target: T1, Potassium-transporting ATPase (Rattus norvegicus, UniProt P09626); test: Inhibition of rat isolated gastric (H(+)/K(+))-ATPase.; format: tissue-based, Stomach
How it was run: (§1)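 (H+/K+)-ATPase activity measured in lyophilized gastric vesicles; compounds dissolved in DMSO, then diluted into pH 7.0 buffer. IC50 given as mean ± range (n = 2) or as a single observed value (n = 1).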

Rattus norvegicus [2] = test: Percentage inhibition of rat gastric secretion following 10 uM/Kg i.v.
[3] = molecular target: T1, Potassium-transporting ATPase; test: The compound was evaluated for the inhibition of gastric H+/K+ ATPase; format: tissue-based, Stomach; how it was run: as §1
Rattus norvegicus [4] = test: The compound was evaluated for the percentage inhibition of rat gastric secretion at a dose of 10 umol/kg on intravenous administration; format: functional; conditions: Stomach
Rattus norvegicus [5] = test: The compound was evaluated for the percentage inhibition of rat gastric secretion at a dose of 10 umol/kg on intravenous administration; d = Compound was too insoluble for intravenous administration; format: functional, organism-based; conditions: Stomach
[6] = molecular target: T2, Potassium-transporting ATPase (Rattus norvegicus) (UniProt P09626+P18598); test: The compound was evaluated for the inhibition of gastric (H(+)/K(+))-ATPase at 30 uM; conditions: Stomach
[7] = molecular target: Potassium-transporting ATPase (Rattus norvegicus, UniProt P09626+P18598); test: The compound was evaluated for the inhibition of gastric (H(+)/K(+))-ATPase; Compound was insoluble; format: protein-complex assay, Stomach; how it was run: as §1
[8] = molecular target: T2, Potassium-transporting ATPase (Rattus norvegicus); test: The compound was evaluated for the inhibition of gastric H+/K+ ATPase at 10 uM; format: tissue-based; conditions: Stomach
Rattus norvegicus [9] = test: The compound was evaluated for the gastric antisecretory activity in the lumen-perfused rat on intravenous administration; format: functional; conditions: Stomach
[10] = molecular target: T2, Potassium-transporting ATPase (Rattus norvegicus); test: The compound was evaluated for the inhibition of gastric (H(+)/K(+))-ATPase at 100 uM; format: protein-complex assay; conditions: Stomach
Canis familiaris [11] = test: The compound was evaluated for the gastric antisecretory activity in the Heidenhain pouch dog for a dose of 1 umol/kg on intravenous administration.; format: functional; conditions: Canis lupus familiaris, Stomach
How it was run: (§2)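 Conscious Heidenhain pouch dogs dosed intravenously; inhibition of gastric acid secretion measured.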

Canis familiaris [12] = test: The compound was evaluated for the gastric antisecretory activity in the Heidenhain pouch dog for a dose of 1 umol/kg on intravenous administration; format: functional; conditions: Canis lupus familiaris, Stomach; how it was run: as §2
Canis familiaris [13] = test: The compound was evaluated for the gastric antisecretory activity in the Heidenhain pouch dog for a dose of 4 umol/kg on intravenous administration; format: functional; conditions: Canis lupus familiaris, Stomach; how it was run: as §2
[14] = molecular target: T2, Potassium-transporting ATPase (Rattus norvegicus); test: The compound was evaluated for the inhibition of gastric H+/K+ ATPase at 100 uM; format: tissue-based; conditions: Stomach

T1 sequence (P09626 whole entry): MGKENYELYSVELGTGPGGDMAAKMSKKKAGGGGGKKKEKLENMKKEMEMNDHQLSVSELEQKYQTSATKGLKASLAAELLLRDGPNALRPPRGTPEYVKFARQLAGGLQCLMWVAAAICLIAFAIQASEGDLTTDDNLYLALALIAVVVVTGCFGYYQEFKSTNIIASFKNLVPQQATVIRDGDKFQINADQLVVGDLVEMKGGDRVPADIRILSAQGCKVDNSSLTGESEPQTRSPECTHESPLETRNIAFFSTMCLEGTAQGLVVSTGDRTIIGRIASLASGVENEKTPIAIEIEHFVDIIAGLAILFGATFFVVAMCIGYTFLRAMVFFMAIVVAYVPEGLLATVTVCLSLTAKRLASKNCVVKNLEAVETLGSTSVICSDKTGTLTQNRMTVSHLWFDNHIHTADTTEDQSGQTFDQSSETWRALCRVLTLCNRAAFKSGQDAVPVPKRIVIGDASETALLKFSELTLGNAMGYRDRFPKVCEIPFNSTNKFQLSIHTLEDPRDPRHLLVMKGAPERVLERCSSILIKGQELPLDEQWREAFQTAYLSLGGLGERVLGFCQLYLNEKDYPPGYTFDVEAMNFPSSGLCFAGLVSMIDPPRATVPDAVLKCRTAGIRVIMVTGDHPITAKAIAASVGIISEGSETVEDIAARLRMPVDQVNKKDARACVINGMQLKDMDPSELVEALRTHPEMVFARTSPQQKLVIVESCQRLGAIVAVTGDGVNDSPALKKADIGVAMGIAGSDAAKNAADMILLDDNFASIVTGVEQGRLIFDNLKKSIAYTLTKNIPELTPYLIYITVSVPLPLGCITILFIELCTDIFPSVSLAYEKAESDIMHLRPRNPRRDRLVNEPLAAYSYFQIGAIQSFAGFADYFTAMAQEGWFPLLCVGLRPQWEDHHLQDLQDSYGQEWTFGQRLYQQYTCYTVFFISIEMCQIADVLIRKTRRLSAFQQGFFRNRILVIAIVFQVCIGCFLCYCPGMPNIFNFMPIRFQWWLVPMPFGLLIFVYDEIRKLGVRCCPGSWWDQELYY
T1 sequence (P18598 whole entry, further chain): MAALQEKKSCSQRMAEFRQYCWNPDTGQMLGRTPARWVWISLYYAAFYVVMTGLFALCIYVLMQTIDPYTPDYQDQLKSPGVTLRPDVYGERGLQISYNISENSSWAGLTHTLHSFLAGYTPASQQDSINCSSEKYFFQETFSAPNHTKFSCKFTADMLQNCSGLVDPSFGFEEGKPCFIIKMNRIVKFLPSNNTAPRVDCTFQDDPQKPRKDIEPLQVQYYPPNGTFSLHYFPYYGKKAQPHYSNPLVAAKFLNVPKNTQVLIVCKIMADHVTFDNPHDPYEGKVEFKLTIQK
Sequence of Potassium-transporting ATPase (Rattus norvegicus, UniProt P09626+P18598) (P09626 whole entry): as the sequence (P09626 whole entry) above
Sequence of Potassium-transporting ATPase (Rattus norvegicus, UniProt P09626+P18598) (P18598 whole entry): as the sequence (P18598 whole entry, further chain) above

SMILES | IC50 [1] | Inhibition (Rattus norvegicus [2]) | other results
Cc1ccccc1N1CCc2c(CO)nc3ccccc3c21 | 1.23 µM | 33% | –
COc1ccccc1N1CCc2c(Cl)nc3c(OC)cccc3c21 | – | – | IC50 [3]: 10.7 µM; inhibition in vivo at 10 µmol/kg (Rattus norvegicus [4]): 19%
COc1nc2c(C)cccc2c2c1CCN2c1ccccc1C | – | – | inhibition (Rattus norvegicus [5]): Too insoluble; inhibition [6]: 0%
COc1ccccc1N1CCc2c1c1cccc(OC)c1[nH]c2=O | 33.4 µM | – | –
COc1cccc2c3c(c(C(=O)Nc4ccccc4C)nc12)CCN3c1ccccc1C | – | – | IC50 [7]: Insoluble
Cc1ccccc1N1CCc2c1nc1c(C)cccc1c2Nc1ccccc1 | 1.1 µM | 0% | –
Cc1ccccc1N1CCc2c(Cl)nc3c(C)cccc3c21 | – | – | inhibition [8]: 25%; inhibition in vivo at 10 µmol/kg (Rattus norvegicus [4]): 15%
CNC(=O)Nc1nc2c(C)cccc2c2c1CCN2c1ccccc1C | 4.97 µM | – | inhibition (Rattus norvegicus [5]): Too insoluble
COc1ccccc1N1CCc2c(O)nc3c(OC)cccc3c21 | – | – | inhibition (Rattus norvegicus [5]): Too insoluble
Cc1ccccc1N1CCc2cnc3c(C)cccc3c21 | 0.98 µM | 47% | ED50 (Rattus norvegicus [9]): 16.2 µmol/kg
Cc1ccccc1N1CCc2c(NC(N)=O)nc3c(C)cccc3c21 | 1.99 µM | – | inhibition (Rattus norvegicus [5]): Too insoluble
Cc1ccccc1N1CCc2c1nc1c(C)cccc1c2Cl | – | – | inhibition [10]: 8%
Cc1ccccc1N1CCc2c(N(C)C)nc3c(C)cccc3c21 | 1.03 µM | 56% | ED50 (Rattus norvegicus [9]): 7.2 µmol/kg
CSc1nc2c(C)cccc2c2c1CCN2c1ccccc1C | – | – | inhibition (Rattus norvegicus [5]): Too insoluble; inhibition [6]: 0%
Cc1ccccc1-n1ccc2c(Cl)nc3c(C)cccc3c21 | – | – | inhibition [14]: 30%; inhibition [8]: 2%
COc1ccccc1N1CCc2cnc3c(OC)cccc3c21 | 1.29 µM | 31% | –

More lines, in order of falling IC50 [1], values ahead:

IC50 [1] | SMILES | Inhibition (Rattus norvegicus [2]) | other results
0.85 µM | CCOC(=O)c1cc(Nc2ccccc2C)c2cccc(OC)c2n1 | – | ED50 (Rattus norvegicus [9]): 8.2 µmol/kg
0.64 µM | COc1cccc2c1nc(C)c1ccn(-c3ccccc3C)c12 | 48% | ED50 (Rattus norvegicus [9]): 7.08 µmol/kg
0.44 µM | COc1ccccc1N1CCc2c(N)nc3c(OC)cccc3c21 | 20% | –
0.41 µM | Cc1ccccc1-n1ccc2c(NCCCO)nc3c(C)cccc3c21 | 30% | –
0.29 µM | CNc1nc2c(C)cccc2c2c1ccn2-c1ccccc1C | 61% | –
0.28 µM | CNc1nc2c(C)cccc2c2c1CCN2c1ccc(OC)cc1C | 67% | –
0.28 µM | COc1cccc2c3c(c(NCCO)nc12)CCN3c1ccccc1C | 67% | –
0.25 µM | CNc1nc2c(OC)cccc2c2c1CCN2c1ccccc1C | 49% | –
0.22 µM | Cc1ccccc1-n1ccc2c(NCCCCO)nc3c(C)cccc3c21 | 47% | –
0.22 µM | Cc1ccccc1N1CCc2c(N)nc3c(C)cccc3c21 | 63% | inhibition in vivo at 1 µmol/kg (Canis familiaris [11]): 53%; ED50 (Rattus norvegicus [9]): 4.3 µmol/kg
0.18 µM | CNc1nc2c(C)cccc2c2c1CCN2c1ccccc1C | 72% | inhibition in vivo at 1 µmol/kg (Canis familiaris [12]): 67%; inhibition in vivo at 4 µmol/kg (Canis familiaris [13]): 95%; ED50 (Rattus norvegicus [9]): 2.8 µmol/kg
0.17 µM | Cc1ccccc1-n1ccc2c(NCCO)nc3c(C)cccc3c21 | 48% | –
